Calls of active or inactive are those of the source. The calls are words filed in the database; no cut-off is given here.

Among the data in ChEMBL document CHEMBL3352752, “Towards the development of chromone-based MEK1/2 modulators” (Eur J Med Chem, 2014) are IC50, inhibition and Ratio IC50 values, retold here.

Target in one assay: not listed separately
Kind of assay: Inhibition of constitutively activated GST-tagged human MEK1 S218D/[…] (MEK1DD) mutant assessed blocking of increase in bovine MBP kinase activity of recombinant His6-tagged ERK2 using [gamma32P]ATP by liquid scintillation counting method.
Conditions: not given
A digest of the protocol: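 GST-MEK1DD (50 ng) preincubated 30 min at 30 °C with inhibitor or vehicle and 50 μM ATP plus 5 μCi [γ-32P]ATP, in 20 mM Hepes, 10 mM MgCl2, 1 mM DTT, pH 7.4. His6-ERK2 (300 ng, E. coli-expressed) added for 30 min, then MBP (0.2 mg/mL) for 10 min. Controls run without ERK2. Stopped with Laemmli buffer. IC50 from duplicate determinations.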
A word on the IC50: it is the concentration that inhibits the measured activity by half. For the compound `COc1cccc(-c2cc(=O)c3cc(Cl)cc(NCc4ccccc4)c3o2)c1N`, the IC50 was determined as 1.4 µM.
On the same count and under the same terms, under `COCCCNc1cc(Cl)cc2c(=O)cc(-c3cccc(OC)c3N)oc12` stands 9.1 µM; under `COc1cccc(-c2cc(=O)c3cc(Cl)cc(NC4CCOCC4)c3o2)c1N`, 1.1 µM; under `COc1cccc(-c2cc(=O)c3cc(Cl)ccc3o2)c1N`, 6.4 µM.
On the same count and under the same terms, under `COc1cccc(-c2cc(=O)c3cc(Cl)cc(NCCCO)c3o2)c1N` stands 0.03 µM; under `COc1cccc(-c2cc(=O)c3cc(Cl)cc(NC(C)C)c3o2)c1N`, 2.7 µM; under `COc1cccc(-c2cc(=O)c3cc(Cl)cc(CCCN)c3o2)c1N`, 4.4 µM.
Same read-out and setting: with `COc1cccc(-c2cc(=O)c3cc(Cl)cc(NCCCN(C)C)c3o2)c1N` the figure was 6.8 µM.
Turning to `COc1cccc(-c2cc(=O)c3cc(Cl)cc(NCCCN)c3o2)c1N`, the IC50 amounted to 10.3 µM.
The same measure, in the same setting: with `CCOc1cccc(-c2cc(=O)c3ccccc3o2)c1N` the figure was 1.9 µM.
On the same count and under the same terms, with `COc1cccc(-c2cc(=O)c3cc(Cl)cc(NCC[C@H](O)CO)c3o2)c1N` the figure was 0.22 µM; with `COc1cccc(-c2cc(=O)c3ccccc3o2)c1N`, 2 µM; with `CCCCNc1cc(Cl)cc2c(=O)cc(-c3cccc(OC)c3N)oc12`, 1.9 µM.

Another assay addresses Dual specificity mitogen-activated protein kinase kinase MEK1/2 (Rattus norvegicus, UniProt Q01986+P36506). Kind of assay: Inhibition of MEK1/2 in rat IEC6 cells assessed as reduction in ERK1/2 loop phosphorylation dosed 30 mins before to stimulation with 10% serum for 5 mins by immunoblotting method.
Conditions: not given
A digest of the protocol:
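IEC-6 cells grown in DMEM/10% FBS, then made quiescent at 95% confluence in serum-free DMEM-Ham's F-12 (1:1) with 15 mM Hepes pH 7.4 and 0.1% BSA for 24 h. Compounds added in DMSO. Lysates immunoblotted for phospho-ERK1/2 (Thr202/Tyr204), with total ERK1/2 and HSC70 as loading controls. Bands quantified by densitometry. IC50 from triplicate determinations.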
On the technique in general: Immunoblotting shows a protein as a band on a membrane.
For `COc1cccc(-c2cc(=O)c3cccc(NCC[C@H](O)CO)c3o2)c1N`, the IC50 was determined as 0.073 µM.
Still for that read-out and setting: under `COc1cccc(-c2cc(=O)c3cc(Cl)cc(NCc4ccccc4)c3o2)c1N` stands more than 100 µM; under `COCCCNc1cc(Cl)cc2c(=O)cc(-c3cccc(OC)c3N)oc12`, more than 100 µM; under `COc1cccc(-c2cc(=O)c3cc(Cl)cc(NC4CCOCC4)c3o2)c1N`, more than 100 µM.
Regarding `COc1cccc(-c2cc(=O)c3cccc(NCCCO)c3o2)c1N`, the IC50 is 0.097 µM.
On the same count and under the same terms, with `COc1cccc(-c2cc(=O)c3cc(Cl)ccc3o2)c1N` the figure was more than 100 µM; with `COc1cccc(-c2cc(=O)c3cc(Cl)cc(NCCCO)c3o2)c1N`, 1.6 µM; with `COc1cccc(-c2cc(=O)c3cc(Cl)cc(NC(C)C)c3o2)c1N`, more than 100 µM.
For the compound `COc1cccc(-c2cc(=O)c3cc(Cl)cc(NCCCN(C)C)c3o2)c1N`, the IC50 is more than 100 µM.
Same read-out and setting: under `COc1cccc(-c2cc(=O)c3cc(Cl)cc(NCCCN)c3o2)c1N` stands more than 100 µM.
Same read-out and setting: with `CCOc1cccc(-c2cc(=O)c3ccccc3o2)c1N` the figure was 1 µM.
Still for that read-out and setting: under `COc1cccc(-c2cc(=O)c3cc(Cl)cc(NCC[C@H](O)CO)c3o2)c1N` stands 3.1 µM; under `COc1cccc(-c2cc(=O)c3ccccc3o2)c1N`, 4.2 µM.
In the case of `CCCCNc1cc(Cl)cc2c(=O)cc(-c3cccc(OC)c3N)oc12`, the IC50 was more than 100 µM.

For the next assay, the target named is Dual specificity mitogen-activated protein kinase kinase 1 (Homo sapiens) (UniProt Q02750). Description: Inhibition of MEK1 (unknown origin) at 1 uM.
Chain of Dual specificity mitogen-activated protein kinase kinase 1 (Homo sapiens) (Q02750 whole entry): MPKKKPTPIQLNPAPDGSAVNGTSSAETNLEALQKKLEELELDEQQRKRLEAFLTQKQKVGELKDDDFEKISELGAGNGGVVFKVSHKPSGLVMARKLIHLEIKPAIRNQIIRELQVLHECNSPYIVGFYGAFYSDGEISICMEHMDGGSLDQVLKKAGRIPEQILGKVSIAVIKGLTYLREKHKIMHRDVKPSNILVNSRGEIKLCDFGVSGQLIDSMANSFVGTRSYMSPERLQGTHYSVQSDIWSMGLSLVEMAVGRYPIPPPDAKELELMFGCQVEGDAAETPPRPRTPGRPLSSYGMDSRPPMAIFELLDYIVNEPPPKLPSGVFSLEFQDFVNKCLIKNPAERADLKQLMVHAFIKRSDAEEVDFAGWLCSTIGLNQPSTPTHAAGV
Conditions: not given
As to `COc1cccc(-c2cc(=O)c3cc(Cl)cc(NCCCO)c3o2)c1N`, the inhibition result was “Active”.

For another assay, the system named is HT-29. Kind of assay: Antiproliferative activity against human HT-29 cells after 5 days by WST1 assay. The format is functional, cell-based. To be noted: HT-29, 120 h. In outline:
(§1)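 Cells seeded at 2×10^3 (HCT 116, HT-29) or 1.2×10^3 (A-375, A549) per well in DMEM with 10% FBS, 2 mM glutamine and antibiotics. Compounds added in DMSO, with medium changed daily for 5 days. WST-1 then added for 1 h. Absorbance read at 450 nm, reference 620 nm. Triplicate wells.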
For orientation: Formazan colour is commonly taken as a measure of viable cells.
`COc1cccc(-c2cc(=O)c3cc(Cl)cc(NCCCO)c3o2)c1N` registered an IC50 of 1.6 µM.
Same read-out and setting: under `COc1cccc(-c2cc(=O)c3cc(Cl)cc(NCC[C@H](O)CO)c3o2)c1N` stands 3.7 µM; under `COc1cccc(-c2cc(=O)c3ccccc3o2)c1N`, 4 µM.

Another assay deals with A-375. Description: Antiproliferative activity against human A375 cells after 5 days by WST1 assay. It counts as functional, cell-based. To be noted: A-375, 120 h. A digest of the protocol:
as §1
Turning to `COc1cccc(-c2cc(=O)c3cc(Cl)cc(NCCCO)c3o2)c1N`, the IC50 was determined as 5.9 µM.
Same read-out and setting: under `COc1cccc(-c2cc(=O)c3cc(Cl)cc(NCC[C@H](O)CO)c3o2)c1N` stands 10.5 µM.

Another assay relates to A549. Kind of assay: Antiproliferative activity against human A549 cells after 5 days by WST1 assay. It counts as functional, cell-based. The following applies: A549, 120 h. In outline: as §1
Take `COc1cccc(-c2cc(=O)c3cc(Cl)cc(NCCCO)c3o2)c1N`: it took 12 µM to reach half-maximal inhibition (IC50).
The same measure, in the same setting: with `COc1cccc(-c2cc(=O)c3cc(Cl)cc(NCC[C@H](O)CO)c3o2)c1N` the figure was 17.4 µM.

System in the next assay: not listed separately
Description: Antiproliferative activity against human HCT116 cells after 5 days by WST1 assay. It counts as functional, cell-based. The following applies: HCT-116, 120 h. In outline:
as §1
Regarding `COc1cccc(-c2cc(=O)c3cc(Cl)cc(NCCCO)c3o2)c1N`, the IC50 came out at 10.3 µM.
Still for that read-out and setting: under `COc1cccc(-c2cc(=O)c3cc(Cl)cc(NCC[C@H](O)CO)c3o2)c1N` stands 13 µM.

For another assay, the species on record is Homo sapiens. Description: Potency index, ratio of IC50 for PD98059 to IC50 for test compound against constitutively activated GST-tagged human MEK1 S218D/[…] (MEK1DD) mutant.
Conditions: not given
As for `COc1cccc(-c2cc(=O)c3cc(Cl)cc(NCCCO)c3o2)c1N`, the Ratio IC50 was less than 100.
